Key:
MT2 [1] = test: Cytotoxicity against human MT2 cells infected with HIV1 3B by MTT assay; type: cell-based
[2] = test system: Human immunodeficiency virus 1; test: Antiviral activity against Human immunodeficiency virus 1 3B infected in human MT2 cells assessed as protection against viral infection by MTT assay; type: functional, organism-based
Procedure, shortened: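 HIV-1 (IIIB or variant strains) infected into MT-2 human T-cells. The MTT colorimetric read-out measured cell viability. […] Antiviral curves used triplicate samples at each concentration, and a cytotoxicity (CC50) curve on MT-2 growth was run at the same time.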

[3] = test system: Human immunodeficiency virus 1; test: Antiviral activity against Human immunodeficiency virus 1 NL4.3 reverse transcriptase K103N and Y181C double mutant infected in human MT2 cells assessed as inhibition of viral infection; type: functional, organism-based; details: Human immunodeficiency virus 1, NL4.3, MT2
Procedure, shortened: (§1)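 HIV-1 (IIIB or variant strains) infected into MT-2 human T-cells. The MTT colorimetric read-out measured cell viability. Antiviral curves used triplicate samples at each concentration, and a cytotoxicity (CC50) curve on MT-2 growth was run at the same time.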

[4] = test system: Human immunodeficiency virus 1; test: Antiviral activity against Human immunodeficiency virus 1 NL4.3 reverse transcriptase Y181C mutant infected in human MT2 cells assessed as inhibition of viral infection; type: functional, organism-based; details: Human immunodeficiency virus 1, NL4.3, MT2; procedure, shortened: as §1
MT2 [5] = test: (§2) Cytotoxicity against human MT2 cells infected with HIV1 NL4.3 by MTT assay; type: cell-based; details: mt2
[6] = test system: Human immunodeficiency virus 1; test: Antiviral activity against Human immunodeficiency virus 1 NL4.3 infected in human MT2 cells assessed as inhibition of viral infection; type: functional, organism-based; details: Human immunodeficiency virus 1, NL4.3, MT2; procedure, shortened: as §1
[7] = test system: Human immunodeficiency virus 1; test: Ratio of EC50 for Human immunodeficiency virus 1 NL4.3 reverse transcriptase K103N and Y181C double mutant to EC50 for Human immunodeficiency virus 1 NL4.3 expressing wild type reverse transcriptase; type: functional
[8] = test system: Human immunodeficiency virus 1; test: Ratio of EC50 for Human immunodeficiency virus 1 NL4.3 reverse transcriptase Y181C mutant to EC50 for Human immunodeficiency virus 1 NL4.3 expressing wild type reverse transcriptase; type: functional
[9] = test system: Human immunodeficiency virus 1; test: Antiviral activity against Human immunodeficiency virus 1 NL4.3 infected in human MT4 cells assessed as inhibition of viral infection; type: functional, organism-based; details: Human immunodeficiency virus 1, NL4.3, MT4
[10] = test system: Human immunodeficiency virus 1; test: Antiviral activity against Human immunodeficiency virus 1 NL4.3 reverse transcriptase K103N and Y181C double mutant infected in human MT4 cells assessed as inhibition of viral infection; type: functional, organism-based; details: Human immunodeficiency virus 1, NL4.3, MT4
[11] = as §2; type: cell-based; details: MT2 cells infected with HIV1 NL4.3
[12] = test system: Human immunodeficiency virus 1; test: Antiviral activity against Human immunodeficiency virus 1 NL4.3 reverse transcriptase Y181C mutant infected in human MT4 cells assessed as inhibition of viral infection; type: functional, organism-based; details: Human immunodeficiency virus 1, NL4.3, MT4
[13] = Cytotoxicity against human MT4 cells infected with HIV1 NL4.3 by MTT assay; type: cell-based

Structure (SMILES) | CC50 (MT2 [1]) | EC50 [2] | EC50 [3] | EC50 [4] | CC50 (MT2 [5]) | EC50 [6] | further results
O=c1ccn(CCOc2ccc(Cl)cc2Cc2cc(Cl)cc(Cl)c2)c(=O)[nH]1 | 10000 nM | 1300 nM | – | – | – | – | –
N#Cc1ccc(Oc2ccccc2Cl)c(OCCn2ccc(=O)[nH]c2=O)c1 | > 100000 nM | 270 nM | – | – | – | – | –
O=c1ccn(CCOc2ccc(Cl)cc2Cc2cc(Cl)ccc2Cl)c(=O)[nH]1 | 15000 nM | 380 nM | – | – | – | – | –
N#Cc1cc(C#N)cc(Oc2ccc(Cl)cc2OCCn2ccc(=O)[nH]c2=O)c1 | > 100000 nM | 46 nM | – | – | – | – | –
O=c1ccn(CCOc2cc(Cl)cc(Cl)c2Oc2ccccc2Cl)c(=O)[nH]1 | 13000 nM | 830 nM | – | – | – | – | –
N#C/C=C/c1cc(Cl)cc(Oc2ccc(Cl)cc2OCCn2ccc(=O)[nH]c2=O)c1 | 10000 nM | 0.055 nM | 220 nM | 49 nM | 10000 nM | 0.055 nM | –
O=c1ccn(CCOc2ccc(Cl)cc2Cc2ccccc2)c(=O)[nH]1 | 23000 nM | 1200 nM | – | – | – | – | –
O=c1ccn(CCOc2ccc(Cl)cc2Cc2c(Cl)cccc2Cl)c(=O)[nH]1 | 49000 nM | 310 nM | – | – | – | – | –
N#Cc1cc(F)c(Oc2ccccc2Cl)c(OCCn2ccc(=O)[nH]c2=O)c1 | > 100000 nM | 160 nM | – | – | – | – | –
N#Cc1cccc(Cl)c1Oc1cc(Cl)ccc1OCCn1ccc(=O)[nH]c1=O | 50000 nM | 120 nM | – | – | – | – | –
N#Cc1ccc(Cl)c(Oc2ccc(Cl)cc2OCCn2ccc(=O)[nH]c2=O)c1 | 60000 nM | 100 nM | – | – | – | – | –
Cc1cc(C)cc(Oc2c(CSCc3ccco3)c(C)[nH]c(=O)c2I)c1 | – | – | – | – | – | 1 nM | –
N#Cc1cc(Cl)cc(Oc2ccc(Cl)cc2OCCn2cc(Cl)c(=O)[nH]c2=O)c1 | 31000 nM | 17 nM | 570 nM | 240 nM | 21000 nM | 17 nM | Ratio EC50 [7]: 34; Ratio EC50 [8]: 14
N#Cc1ccc(Oc2cc(Cl)cc(Cl)c2)c(OCCn2ccc(=O)[nH]c2=O)c1 | > 100000 nM | 20 nM | > 43000 nM | 800 nM | > 61000 nM | 20 nM | –
N#Cc1cc(Cl)cc(Oc2cc(Cl)ccc2OCCn2ccc(=O)[nH]c2=O)c1 | 33000 nM | 90 nM | 1200 nM | 6700 nM | 32000 nM | 90 nM | –
O=c1[nH]c(=O)n(CCOc2ccc(Cl)cc2Cc2ccccc2)cc1F | 27000 nM | 2500 nM | – | – | – | – | –
Cc1ccnc2c1NC(=O)c1cccnc1N2C1CC1 [NEVIRAPINE] | – | – | > 100000 nM | > 100000 nM | – | – | EC50 [9]: 81 nM; EC50 [10]: > 10000 nM; CC50 [11]: > 100000 nM; EC50 [12]: > 10000 nM
O=c1ccn(CCOc2ccc(Cl)cc2Cc2cccc(Cl)c2)c(=O)[nH]1 | 11000 nM | 1500 nM | – | – | – | – | –
O=c1ccn(CCOc2cc(Cl)ccc2Cc2ccccc2Cl)c(=O)[nH]1 | 12000 nM | 410 nM | – | – | – | – | –
N#C/C=C/c1cccc(Oc2ccc(Cl)cc2OCCn2ccc(=O)[nH]c2=O)c1 | 19000 nM | 5 nM | 1600 nM | 370 nM | 22000 nM | 5 nM | –

Structure (SMILES) | CC50 (MT2 [1]) | EC50 [2] | EC50 [3] | EC50 [4] | CC50 (MT2 [5]) | EC50 [6] | further results
N#Cc1cc(Cl)cc(Oc2ccc(Cl)cc2OCCn2cc(F)c(=O)[nH]c2=O)c1 | 17000 nM | 13 nM | 1700 nM | 620 nM | 13000 nM | 13 nM | –
O=C1Nc2ccc(Cl)cc2[C@@](C#CC2CC2)(C(F)(F)F)O1 [EFAVIRENZ] | – | – | – | – | – | – | EC50 [9]: 1.4 nM; EC50 [10]: 37 nM; EC50 [12]: 2 nM
COCCOc1cccc(Oc2ccc(C#N)cc2OCCn2ccc(=O)[nH]c2=O)c1 | > 100000 nM | 540 nM | – | – | – | – | –
N#Cc1cc(Cl)cc(Oc2ccc(Cl)cc2OCCn2ccc(=O)[nH]c2=O)c1 | – | 14 nM | 1700 nM | 520 nM | – | 14 nM | CC50 [11]: > 100000 nM
N#Cc1cc(Cl)cc(Oc2ccc(C#N)cc2OCCn2ccc(=O)[nH]c2=O)c1 | > 100000 nM | 6000 nM | – | – | – | – | –
Cc1ccc(OCCn2ccc(=O)[nH]c2=O)c(Cc2ccccc2)c1 | 72000 nM | 4800 nM | – | – | – | – | –
Cc1cn(CCOc2ccc(Cl)cc2Cc2ccccc2)c(=O)[nH]c1=O | 22000 nM | 2400 nM | – | – | – | – | –
O=c1[nH]c(=O)n(CCOc2ccc(Cl)cc2Cc2ccccc2)cc1Cl | 21000 nM | 2200 nM | – | – | – | – | –
O=c1ccn(CCOc2ccc(Cl)cc2Cc2ccccc2Cl)c(=O)[nH]1 | 28000 nM | 620 nM | – | – | – | – | –
N#Cc1cc(Cl)cc(Oc2ccc(C#N)cc2OCCn2cc(Cl)c(=O)[nH]c2=O)c1 | 94000 nM | 5300 nM | – | – | – | – | –
Cc1cc(/C=C/C#N)cc(C)c1Nc1ccnc(Nc2ccc(C#N)cc2)n1 [RILPIVIRINE] | – | – | – | – | > 1000 nM | – | EC50 [9]: 0.4 nM; EC50 [10]: 1 nM; CC50 [13]: 8000 nM
Cc1cc(C#N)cc(C)c1Oc1nc(Nc2ccc(C#N)cc2)nc(N)c1Br [ETRAVIRINE] | – | – | – | – | – | – | EC50 [10]: 4 nM; EC50 [12]: 7 nM
N#C/C=C/c1cccc(Oc2ccc(C#N)cc2OCCn2ccc(=O)[nH]c2=O)c1 | > 100000 nM | 15 nM | 8000 nM | 980 nM | > 90000 nM | 15 nM | –
O=c1ccn(CCOc2ccc(Cl)cc2Cc2ccc(Cl)cc2Cl)c(=O)[nH]1 | 88000 nM | 2900 nM | – | – | – | – | –
N#Cc1cc(C#N)cc(Oc2cc(Cl)ccc2OCCn2ccc(=O)[nH]c2=O)c1 | 80000 nM | 140 nM | 2200 nM | 21000 nM | 77000 nM | 140 nM | –
N#C/C=C/c1cc(F)cc(Oc2ccc(F)cc2OCCn2ccc(=O)[nH]c2=O)c1 | 45000 nM | 0.32 nM | 85 nM | 16 nM | 45000 nM | 0.32 nM | –
N#Cc1ccc(Oc2cc(Cl)ccc2Cl)c(OCCn2ccc(=O)[nH]c2=O)c1 | 71000 nM | 43 nM | 2800 nM | 920 nM | 59000 nM | 43 nM | –
CNc1ccc(Oc2cc(Cl)cc(/C=C/C#N)c2)c(OCCn2ccc(=O)[nH]c2=O)c1 | 30000 nM | 20 nM | – | 2800 nM | 30000 nM | 20 nM | –
N#C/C=C/c1cc(F)cc(Oc2ccc(Cl)cc2OCCn2ccc(=O)[nH]c2=O)c1 | 48000 nM | 3.2 nM | 900 nM | 150 nM | 48000 nM | 3.2 nM | –
N#Cc1ccc(Oc2cccc(OCCCO)c2)c(OCCn2ccc(=O)[nH]c2=O)c1 | > 100000 nM | 1800 nM | – | – | – | – | –

From ChEMBL document CHEMBL1921799, “Computationally-guided optimization of a docking hit to yield catechol diethers as potent anti-HIV agents” (J Med Chem, 2011)
